Measurements as given in paper PMC8202272 (Pulmonary Circulation, 2021).

How the values were obtained:
[1] = system: human umbilical vein endothelial cell (HUVEC); experiment: HUVEC proliferation assay; assay type: cell-based; settings: read-out: IC50 HUVECs proliferation
MRC5 = MRC5 proliferation assay; assay type: cell-based; settings: Homo sapiens, MRC5, read-out: IC50 MRC5 proliferation
[2] = Pharmacokinetic studies in Sprague Dawley rats; assay type: in vivo; settings: rat, plasma
Male SD rats = experiment: Drug plus three weeks hypoxia; assay type: in vivo, rat; settings: for Right ventricular systolic pressure (RVSP): 17.8 µg/h Alzet osmotic pump for 14 of 21 days of hypoxia; for RVH compared to the normal control group: 28 days post-hypoxia; for Induction of severe PAH: drug plus hypoxia, rats
Summary of the method: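 Male SD rats got test compound 20 mg/kg SC once or 17.8 μg/h by osmotic minipump, then 3 weeks at FiO2 10% and 14 or 28 days normoxia; untreated normoxic rats as controls. Under isoflurane, RV pressure by sternotomy catheter; RV free wall, IVS, LV weighed. Lungs perfused with 10% formalin, H&E 8 μm sections, lumen/media area ratio, ≥20 arterioles/section. RV Picro-Sirius red staining.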

[3] = target: T1, bone morphogenic protein receptor type 2 (BMPR2) (Homo sapiens, UniProt Q13873); experiment: KdELECT assay, inhibitor binding constant for BMPR2
T1 sequence (Q13873 27-1038): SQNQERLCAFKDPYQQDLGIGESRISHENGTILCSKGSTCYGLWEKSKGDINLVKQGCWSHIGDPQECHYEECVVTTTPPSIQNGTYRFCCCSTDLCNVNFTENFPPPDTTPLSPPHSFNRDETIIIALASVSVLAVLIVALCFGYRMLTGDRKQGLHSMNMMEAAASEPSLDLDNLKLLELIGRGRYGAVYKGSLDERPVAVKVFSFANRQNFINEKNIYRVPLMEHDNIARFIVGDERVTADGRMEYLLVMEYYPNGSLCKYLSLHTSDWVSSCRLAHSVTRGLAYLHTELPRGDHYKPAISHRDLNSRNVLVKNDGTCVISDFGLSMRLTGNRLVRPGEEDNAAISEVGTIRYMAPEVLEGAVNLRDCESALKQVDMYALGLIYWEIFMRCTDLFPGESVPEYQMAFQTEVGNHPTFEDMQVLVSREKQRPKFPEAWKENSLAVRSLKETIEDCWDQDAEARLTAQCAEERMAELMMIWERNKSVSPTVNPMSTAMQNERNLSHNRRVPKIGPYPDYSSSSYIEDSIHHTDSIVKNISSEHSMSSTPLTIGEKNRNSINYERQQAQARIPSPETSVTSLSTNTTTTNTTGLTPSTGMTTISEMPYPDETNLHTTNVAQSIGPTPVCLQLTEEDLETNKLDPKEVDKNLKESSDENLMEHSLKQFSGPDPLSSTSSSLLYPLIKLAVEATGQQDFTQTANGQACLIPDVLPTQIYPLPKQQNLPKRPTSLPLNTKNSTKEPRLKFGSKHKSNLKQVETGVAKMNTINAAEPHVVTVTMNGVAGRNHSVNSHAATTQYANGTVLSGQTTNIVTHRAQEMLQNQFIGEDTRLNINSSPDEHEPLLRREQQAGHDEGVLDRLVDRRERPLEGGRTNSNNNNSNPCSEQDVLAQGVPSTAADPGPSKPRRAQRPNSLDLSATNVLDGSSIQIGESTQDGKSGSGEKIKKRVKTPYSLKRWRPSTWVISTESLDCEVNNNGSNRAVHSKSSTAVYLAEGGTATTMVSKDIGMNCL

VEGFR2 kinase = settings: read-out: IC50 VEGFR2 kinase (reported); cited from earlier work
VEGFR2 = VEGFR2 (Homo sapiens, UniProt P35968); experiment: KINOMEscan Profiling against 468 human kinases: VEGFR2; assay type: binding; settings: 10,000 nM
Chain of VEGFR2 (P35968 20-1356): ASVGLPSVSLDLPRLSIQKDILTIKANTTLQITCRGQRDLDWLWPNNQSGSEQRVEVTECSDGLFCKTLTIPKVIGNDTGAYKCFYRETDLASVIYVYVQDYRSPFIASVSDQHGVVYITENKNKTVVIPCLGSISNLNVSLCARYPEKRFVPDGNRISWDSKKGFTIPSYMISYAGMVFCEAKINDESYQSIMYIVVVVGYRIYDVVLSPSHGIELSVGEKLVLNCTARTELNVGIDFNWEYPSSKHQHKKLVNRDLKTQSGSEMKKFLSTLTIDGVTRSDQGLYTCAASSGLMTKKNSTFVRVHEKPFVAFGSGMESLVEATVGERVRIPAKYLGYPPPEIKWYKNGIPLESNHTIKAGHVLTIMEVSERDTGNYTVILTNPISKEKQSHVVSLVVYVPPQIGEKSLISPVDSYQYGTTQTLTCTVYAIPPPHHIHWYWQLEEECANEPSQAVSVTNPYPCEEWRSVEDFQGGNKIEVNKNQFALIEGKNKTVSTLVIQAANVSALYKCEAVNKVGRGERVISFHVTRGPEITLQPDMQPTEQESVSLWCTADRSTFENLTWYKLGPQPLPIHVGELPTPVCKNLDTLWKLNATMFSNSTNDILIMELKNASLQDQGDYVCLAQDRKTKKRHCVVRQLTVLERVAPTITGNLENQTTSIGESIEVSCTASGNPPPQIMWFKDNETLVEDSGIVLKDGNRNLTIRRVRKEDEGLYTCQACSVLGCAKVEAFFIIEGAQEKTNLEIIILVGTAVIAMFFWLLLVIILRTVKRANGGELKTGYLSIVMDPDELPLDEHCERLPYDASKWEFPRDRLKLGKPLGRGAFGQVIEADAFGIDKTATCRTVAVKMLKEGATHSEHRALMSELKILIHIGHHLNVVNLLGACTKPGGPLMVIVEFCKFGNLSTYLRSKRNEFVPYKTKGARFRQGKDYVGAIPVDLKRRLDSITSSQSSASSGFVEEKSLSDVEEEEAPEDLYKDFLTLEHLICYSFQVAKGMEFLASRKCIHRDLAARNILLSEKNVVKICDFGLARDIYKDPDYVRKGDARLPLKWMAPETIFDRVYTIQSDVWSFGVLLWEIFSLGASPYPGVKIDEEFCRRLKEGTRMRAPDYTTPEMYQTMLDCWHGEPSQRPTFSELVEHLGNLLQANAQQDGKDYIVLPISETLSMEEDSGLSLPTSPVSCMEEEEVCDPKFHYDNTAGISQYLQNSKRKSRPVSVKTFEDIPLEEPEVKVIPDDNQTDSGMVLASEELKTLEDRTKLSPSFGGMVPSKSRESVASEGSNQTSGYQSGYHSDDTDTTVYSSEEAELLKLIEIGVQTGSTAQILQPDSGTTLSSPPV

[4] = other: via an Alzet pump, 12 mg/kg

| AUC(0-t) [2, 4] [ng·h/mL] | Cmax [2, 4] [ng/mL] | half-life [2, 4] [h] | AUC(0-t) ([2]; sc, 20 mg/kg) [ng·h/mL] | Cmax ([2]; sc, 20 mg/kg) [ng/mL] | half-life ([2]; sc, 20 mg/kg) [h] | Right ventricular systolic pressure (RVSP) (Male SD rats; 14 days after removal from hypoxia, mean ± SEM) [mmHg] | Right ventricular systolic pressure (RVSP) (Male SD rats; 28 days after removal from hypoxia, mean ± SEM) [mmHg] | RVH by Fulton's Index (RV/(LV + IVS)) (Male SD rats; 14 days post-hypoxia, Cabo = SC + Alzet groups, mean ± SEM) | RVH compared to the normal control group (Male SD rats) | Induction of severe PAH (Male SD rats) | Kd [3] [nM] | RV fibrosis (Picro-Sirius red, qualitative) (Male SD rats; days 14 and 28 after removal from hypoxia, SU5416H vs CaboH groups) | Activity against VEGFR2 in kinome screen (VEGFR2) | SMILES | IC50 [1] [nM] | IC50 (MRC5) [nM] | IC50 (VEGFR2 kinase) [nM] |
| --- | --- | --- | --- | --- | --- | --- | --- | --- | --- | --- | --- | --- | --- | --- | --- | --- | --- |
| 16800 | 238 ± 83 | 43 ± 8 | 27500 | 1620 ± 103 | 25.7 ± 10.8 | 40.0 ± 3.1 | 27.9 ± 1.9 | 0.36 ± 0.02 | no significant difference | did not induce severe PAH | > 10000 | – | – | COc1cc2nccc(Oc3ccc(NC(=O)C4(C(=O)Nc5ccc(F)cc5)CC4)cc3)c2cc1OC [Cabozantinib, cabozantinib] | 4.9 | 549 | 0.035 |
| – | – | – | 12.6 ± 2 | 4.97 ± 2.3 | 5 ± 4.7 | – | – | – | significantly increased | induced severe PAH | – | increase in RV fibrosis | potent | Cc1cc(C)c(/C=C2\C(=O)Nc3ccccc32)[nH]1 [SU5416] | 330 | 11700 | – |
